Measurements published in paper PMC3942533 (Journal of medicinal chemistry, 2013).
Counter-ions that a name gives are not always drawn. Like-named read-outs stand apart in the source and are kept apart here.

Assays:
mouse vas deferens (δ) [1] = assay: MVD isolated tissue bioassay; format: biochemical; settings: read-out: MVD (δ) IC50; 50% inhibition of muscle contraction, n = 4, ±SEM
[2] = system: guinea pig ileum/longitudinal muscle myenteric plexus (μ); assay: GPI isolated tissue bioassay; format: biochemical; settings: for IC50: read-out: GPI (μ) IC50, 50% inhibition of muscle contraction, n = 4, ±SEM
mouse hot plate = assay: Hot plate antinociception test; format: in vivo; settings: mice, icv 0.6 nmol, 30 and 45 min after administration
Procedure, shortened: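 Mice received the test compound locally (icv, 0.6 nmol) or systemically (iv, 3000 nmol) and were assessed on the hot plate, with morphine as a reference. Antinociception expressed as % MPE over time and reported as mean ± SEM. Compared with vehicle-treated animals by two-way ANOVA and Bonferroni post hoc tests; significance P < 0.05.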

[3] = Enzymatic stability in human plasma; format: in vitro ADME; settings: 37 °C, compared with Biphalin
Procedure, shortened: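 Test compound incubated in human plasma at 37 °C, with stability followed as a curve over time. Three independent experiments (n = 3), reported as mean ± SEM. Groups compared by two-way ANOVA with Bonferroni post hoc comparisons.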

mouse vas deferens (δ) [4] = settings: read-out: MVD (δ) IC50; ±SEM; ref [1b] and [13]; cited from earlier work
[5] = system: guinea pig ileum/longitudinal muscle myenteric plexus (μ); settings: read-out: GPI (μ) IC50; ±SEM; ref [1b] and [13]; cited from earlier work

For `C[C@@H](NC(=O)[C@@H](N)Cc1ccc(O)cc1)C(=O)NCC(=O)N[C@H](CC(=O)NNC(=O)C[C@H](Cc1ccccc1)NC(=O)CNC(=O)[C@@H](C)NC(=O)[C@@H](N)Cc1ccc(O)cc1)Cc1ccccc1` [Compound 1, 2 TFA·(Tyr-D-Ala-Gly-hβ^3Phe-NH)2], the IC50 (mouse vas deferens (δ) [1]) was 33 ± 9.4 nM, the IC50 [2] was 50 ± 6.5 nM and the “MPE (antinociceptive effect)” value (mouse hot plate) was 100%. The “enzymatic stability, remaining parent compound versus time” value [3] was “increased stability”.

In the case of `C[C@@H](NC(=O)[C@@H](N)Cc1ccc(O)cc1)C(=O)NCCC(=O)N[C@@H](Cc1ccccc1)C(=O)NNC(=O)[C@H](Cc1ccccc1)NC(=O)CCNC(=O)[C@@H](C)NC(=O)[C@@H](N)Cc1ccc(O)cc1` [Compound 2, 2 TFA·(Tyr-D-Ala-βAla-Phe-NH)2], the IC50 (mouse vas deferens (δ) [1]) is reported as 1300 ± 221 nM, the “GPI (μ) inhibition at fixed concentration” value ([2]; at 1 μM) is reported as 9.2% at 1 μM and the “IC50 (GPI)/IC50 (MVD)” value ([2]; ratio) is reported as greater than 0.75.

Molecule `C[C@@H](NC(=O)C[C@@H](N)Cc1ccc(O)cc1)C(=O)NCC(=O)N[C@@H](Cc1ccccc1)C(=O)NNC(=O)[C@H](Cc1ccccc1)NC(=O)CNC(=O)[C@@H](C)NC(=O)C[C@@H](N)Cc1ccc(O)cc1` [Compound 4, 2 TFA·(hβ^3Tyr-D-Ala-Gly-Phe-NH)2] has an IC50 (mouse vas deferens (δ) [1]) of 710 ± 97 nM and an IC50 [2] of 670 ± 139 nM.

For Biphalin [Bph], the IC50 (mouse vas deferens (δ) [4]) is listed as 2.7 ± 1.5 nM and the IC50 [5] is listed as 8.8 ± 0.3 nM.
